From paper PMC3569657 (EMBO Molecular Medicine, 2012)
Several values for one entry are separate records, joined by “and”; a condition that tells them apart may be missing. Equal entries are not always repeated. Where two headings read alike, the source gives them in different places. Peptide text beside a SMILES is read from it. * marks the point of attachment. Cbz = O=C(OCc1ccccc1)*; CH2F = FC*

Assays:
[1] = test system: ATG5−/− MEFs; test: Caspase 3 activity assay, taxol-induced apoptosis; assay type: cell-based, mouse; settings: 80 nM and 24 h, compared to WT MEFs
[2] = target: purified recombinant human I2PP2A/SET (Homo sapiens, UniProt Q01105); test: SPR binding of purified human I2PP2A/SET to lipid vesicles
Outline: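 SPR at 25°C. Sensor chip coated with vesicles of POPC:POPE:x (75:20:5, x = C18-ceramide or test compound) to about 6200 RU, against a POPC:POPE (80:20) control surface, and stabilised with 50 mM NaOH. Protein (I2PP2A/SET, or p47phox-PX control protein) in 20 mM HEPES pH 7.4, 0.16 M KCl was flowed at 5 µl/min. Triplicate sensorgrams per lipid were fitted individually for ka and kd, giving Kd = kd/ka.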

[3] = FTY720 and P-FTY720 in tumour and serum of A549-xenograft mice by LC/MS/MS; assay type: in vivo, SCID mice; settings: mice treated with oral FTY720 3 mg/kg/day
[4] = FTY720 and P-FTY720 in serum and tumours of LLC-allograft mice by LC/MS/MS; assay type: in vivo, mouse; settings: oral FTY720 10 mg/kg
Outline: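 Lewis lung adenocarcinoma allografts were grown in flanks of WT and SK-2−/− mice. Animals received oral test compound at 10 mg/kg. Parent compound and its phosphorylated form were quantified by LC/MS/MS in the tumours.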

[5] = test system: A549 cells; test: Cell death by LDH release; assay type: cell-based, human; settings: for effect of pre-treatment on FTY720-mediated cell death / growth suppression: A549 cells, FTY720 20 µM, OA 10 nM
Outline: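 A549 cells were exposed to 20 µM test compound or vehicle for 24 h, and cell death was read as LDH released into the medium. Variants included pre-treatment with okadaic acid (10 nM), Z-VAD or necrostatin, and PP2A siRNA knockdown against scrambled siRNA (knockdown checked by Western blot). Another variant used HA-tagged PP2A overexpression, confirmed by Western blot, compared with controls.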

[6] = test system: H157 (K-Ras mutant) human lung cancer cells; test: Cell death by LDH release; assay type: cell-based; settings: FTY720 20 µM; for effect on FTY720-mediated cell death: LDH release
Outline: (§1)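 Cell death was assessed in human lung cancer lines H157 (K-Ras mutant) and H827 (EGFR mutant) after exposure to test compound. Conditions compared with controls: RIPK1 inhibition by necrostatin, PP2A inhibition by okadaic acid, and siRNA knockdown of RIPK1 or PP2Ac.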

[7] = target: I2PP2A/SET (Homo sapiens, UniProt Q01105); assay type: binding; settings: unlabeled competitor 10 µM; purified I2PP2A/SET
Outline: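 Recombinant human I2PP2A/SET (His-tag vector), 1–2 µg, incubated with biotin alone or biotin-labelled test compound (1, 5 or 10 µM). Competition runs added unlabelled ceramide or the parent or phosphorylated compound, 10 µM each. Bound protein was captured by streptavidin/avidin column pull-down, and eluates were run on SDS–PAGE and immunoblotted with anti-I2PP2A/SET.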

[8] = test system: A549-xenograft-derived tumours; test: A549-xenograft-derived tumour growth in SCID mice; assay type: in vivo, Balb/c SCID mice
Outline: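 A549 cells, or A549 lines with control shRNA, I2PP2A/SET shRNA or shRNA plus WT-I2PP2A/SET re-expression, grown as flank xenografts in Balb/c SCID mice. Test compound was given by oral gavage at 3 mg/kg/day against vehicle-treated controls: 15 days (n = 12) for parental xenografts, 18 days for the shRNA lines. Tumour volume change was computed relative to untreated sh-control mice at Day 18. Tumours were also examined by electron microscopy for mitochondrial damage and cytoplasmic swelling.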

[9] = test system: P-PP2A (Y307), c-Myc, hTERT mRNA; test: PP2A signalling markers in A549-xenograft tumours; assay type: in vivo, SCID mice; settings: 3 mg/kg/day oral
[10] = test system: c-Myc; test: c-Myc expression in A549 cells by Western blotting; assay type: cell-based, human; settings: compared to controls
Outline: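 A549 cells were treated with test compound or its phosphorylated form alongside controls. c-Myc was detected by Western blotting with actin as loading control, and relative c-Myc levels were derived from band quantification.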

[11] = test system: c-Myc-V5; test: Ectopically expressed c-Myc-V5 in MEFs by Western blotting; assay type: cell-based, mouse
Outline: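 V5-tagged c-Myc was ectopically expressed in WT, SK-1−/− and SK-2−/− mouse embryonic fibroblasts. Cells were exposed to test compound, and c-Myc was detected by Western blotting with actin as loading control. Relative c-Myc levels were derived from band quantification.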

[12] = test system: WT MEFs; test: MTT growth assay; assay type: cell-based; settings: Mus musculus
[13] = test system: SK1−/− MEFs; test: MTT growth assay; assay type: cell-based; settings: Mus musculus
[14] = test system: SK2−/− MEFs; test: MTT growth assay; assay type: cell-based; settings: Mus musculus
[15] = test system: Lewis lung adenocarcinoma cell (LLC)-derived allografts; test: Lewis lung adenocarcinoma allograft growth in WT and SK-2−/− mice; assay type: in vivo, mouse; settings: 10 mg/kg/day oral, vs controls
Outline: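 Lewis lung adenocarcinoma cells were implanted in flanks of WT (C57BL/6 background) and SK-2−/− mice. Animals were treated with oral test compound at 10 mg/kg or served as controls. Results are given as % change in tumour volume for each genotype against its controls at Day 13.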

[16] = test system: PP2A; test: PP2A activity assay on A549 cell extracts; assay type: cell-based, human; settings: 10 µM FTY720, compared to vehicle-treated controls
Outline: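 PP2A phosphatase activity was measured in extracts of A549, A549/shI2PP2A and A549/shI2PP2A re-expressing WT-I2PP2A/SET (about 60% reconstitution). Cells were grown with or without 10 µM test compound. In a related set, PP2A siRNA knockdown in A549 cells was compared with scrambled-siRNA controls.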

[17] = test system: serum LDH; test: Total LDH released in serum of xenograft-bearing mice; assay type: in vivo, SCID mice; settings: mice bearing A549/sh-control xenografts, 3 mg/kg/day oral
Outline: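 Balb/c SCID mice bearing A549/sh-control, sh-I2PP2A/SET or reconstituted WT-I2PP2A/SET xenografts were dosed by daily oral gavage at 3 mg/kg for 18 days, with untreated mice as controls. Total serum LDH was measured by an external analytical lab.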

[18] = test system: H827 (EGFR mutant) human lung cancer cells; test: Cell death by LDH release; assay type: cell-based; settings: FTY720 20 µM
Outline: as §1

[19] = test system: RIPK1−/− MEFs; test: Cell death in RIPK1−/− versus RIPK1+/+ MEFs; assay type: cell-based, mouse; settings: FTY720 15 µM, RIPK1−/− compared to RIPK1+/+ MEFs
[20] = test system: MEFs obtained from caspase3/7−/− DKO, Bax/Bak−/− DKO or ATG5−/− KO mice; test: MTT growth assay in knockout MEFs; assay type: cell-based, mouse; settings: various concentrations
[21] = test system: A549 cells; test: Annexin V/7-AAD flow cytometry; assay type: cell-based, human; settings: compared to controls
[22] = target: WT-I2PP2A/SET-GFP (Homo sapiens, UniProt Q01105); test: anti-GFP pull-down from A549 cells, protein-bound endogenous lipids by LC/MS/MS; assay type: binding; settings: for binding of WT-I2PP2A/SET to ceramide, fold: compared to the K209D-I2PP2A/SET (so in the source)
[23] = target: Y122C-I2PP2A/SET-GFP (Homo sapiens, UniProt Q01105, Y135C); test: as above; assay type: binding; settings: compared to vector-transfected controls
Chain of Y122C-I2PP2A/SET-GFP (Q01105 1-277 isoform Q01105-2 Y122C): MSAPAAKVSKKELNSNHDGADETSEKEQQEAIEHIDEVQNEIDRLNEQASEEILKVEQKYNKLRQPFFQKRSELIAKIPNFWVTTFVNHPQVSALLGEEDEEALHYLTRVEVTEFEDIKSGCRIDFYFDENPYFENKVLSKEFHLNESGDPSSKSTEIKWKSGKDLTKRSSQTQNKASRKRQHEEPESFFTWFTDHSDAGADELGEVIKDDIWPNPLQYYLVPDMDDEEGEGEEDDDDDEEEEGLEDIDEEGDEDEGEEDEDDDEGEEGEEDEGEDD

Chain of purified recombinant human I2PP2A/SET (Q01105 1-277 isoform Q01105-2): as the sequence (Q01105 1-277 isoform Q01105-2 Y122C) above, with C122Y counted along it
Chain of WT-I2PP2A/SET-GFP (Q01105 1-277 isoform Q01105-2): as the sequence (Q01105 1-277 isoform Q01105-2 Y122C) above, with C122Y counted along it
Chain of I2PP2A/SET (Q01105 1-277 isoform Q01105-2): as the sequence (Q01105 1-277 isoform Q01105-2 Y122C) above, with C122Y counted along it

**Q.** For CC(=O)O[C@H]1C(=O)[C@@]2(C)[C@H]([C@H](OC(=O)c3ccccc3)[C@]3(O)C[C@H](OC(=O)[C@H](O)[C@@H](NC(=O)c4ccccc4)c4ccccc4)C(C)=C1C3(C)C)[C@]1(OC(C)=O)CO[C@@H]1C[C@@H]2O [taxol], which “caspase 3 activity (apoptosis)” value [1] is on record?
**A.** increased caspase 3 activity

**Q.** With CCCCCCCCc1ccc(CC[C@](N)(CO)COP(=O)(O)O)cc1 [P-FTY720] as the compound, how does the “Protein Kd” value ([2]; liposomes POPC:POPE:x (75:20:5), control POPC:POPE (80:20), 1 µM I2PP2A, 20 mM HEPES pH 7.4, 160 mM KCl) read?
**A.** below the detection limit

**Q.** What about the “accumulation in A549-xenograft-derived tumours” value [3] of the same compound?
**A.** 0.05 pmol/nmol Pi

**Q.** What about the accumulation in serum [3] of the same compound?
**A.** ~400 pmol/mL

**Q.** What about the “accumulation in serum on loss of SK-2” value ([4]; SK-2−/− mice) of the same compound?
**A.** almost completely abrogated

**Q.** Which “effect of pre-treatment on FTY720-mediated cell death / growth suppression” value ([5]; LDH release) does the source give for CN1C(=O)C(Cc2c[nH]c3ccccc23)NC1=S (centres unmarked) [necrostatin] here?
**A.** significantly prevented

**Q.** And the “effect on FTY720-mediated cell death” value [6]?
**A.** prevented FTY720-mediated cell death

**Q.** What does the source list for CCCCCCCCc1ccc(CCC(N)(CO)CO)cc1 [FTY720, 2-amino-2-[2-(4-octylphenyl)ethyl]propane-1,3-diol]?
**A.** Kd ([2]; Protein Kd, liposomes POPC:POPE:x (75:20:5), control POPC:POPE (80:20), 1 µM I2PP2A, 20 mM HEPES pH 7.4, 160 mM KCl): ~11 nM and 11 nM; competition with B-FTY720-I2PP2A/SET binding [7]: competed significantly; tumour suppression in A549/sh-I2PP2A/SET xenografts expressing WT-I2PP2A/SET ([8]; 3 mg/kg/day oral): restored tumour suppressor effects; tumour suppression in response to I2PP2A/SET knockdown (A549/sh-I2PP2A/SET xenografts) ([8]; 3 mg/kg/day oral): no additional effects; growth of A549-xenograft-derived tumours ([8]; 3 mg/kg/day oral for 15 days, n = 12, p < 0.05 vs controls): inhibited the growth; inhibition of growth of A549/control-derived xenografts ([8]; 3 mg/kg/day oral, 18 days, vs vehicle-treated controls): ~80%; tumours with damaged/swollen mitochondria (TEM) ([8]; oral FTY720, n = 20): ~40%; accumulation in A549-xenograft-derived tumours [3]: 0.2 pmol/nmol Pi; accumulation in serum [3]: ~100 pmol/mL; c-Myc and hTERT mRNA in tumours ([9]; IHC or Western blotting, Q-PCR): decreased; inactive P-PP2A (Y307) in tumours ([9]; IHC, without affecting total PP2A): decreased; c-Myc levels [10]: decreased c-Myc levels; reduced c-Myc expression ([11]; SK-1−/− MEFs): 70%; reduced c-Myc expression ([11]; SK-2−/− MEFs): 55%; reduced c-Myc expression ([11]; WT MEFs): 80%; IC50 [12]: ~10000 nM; IC50 [13]: ~10000 nM; IC50 [14]: ~10000 nM; inhibition of tumour growth ([15]; SK-2−/− mice): ~47%; inhibition of tumour growth ([15]; WT mice): ~60%; accumulation in tumours grown in WT and SK-2−/− mice [4]: comparable; PP2A activity [16]: enhanced PP2A activity; cell death ([5]; 20 µM, 24 h, LDH release): significantly induced cell death; increase of FTY720-mediated cell death on overexpression of PP2A-HA ([5]; compared to controls): ~40%; serum LDH [17]: increased serum LDH; PP2A-dependent necroptosis [6]: detected; PP2A-dependent necroptosis [18]: detected; cell death on genetic loss of RIPK1 [19]: almost completely abrogated cell death; effect of genetic loss of caspases3/7, Bax/Bak or ATG5 on FTY720-induced cell death [20]: no protective effect; Annexin V/7-AAD positive cell populations [21]: increased

**Q.** With CCCCCCCCCCCCC/C=C/[C@@H](O)[C@H](CO)NC(=O)CCCCCCCCCCCCCCCCC [C18-ceramide] as the compound, how does the Kd ([2]; read-out: Protein Kd, liposomes POPC:POPE:x (75:20:5), control POPC:POPE (80:20), 1 µM I2PP2A, 20 mM HEPES pH 7.4, 160 mM KCl) read?
**A.** ~11 nM and 11 nM

**Q.** And the “competition with B-FTY720-I2PP2A/SET binding” value [7]?
**A.** competed significantly

**Q.** For CC(NC(=O)C(NC(=O)OCc1ccccc1)C(C)C)C(=O)NC(CC(=O)O)C(=O)CF (stereo not drawn) [Z-VAD] (Cbz-Val-Ala-Asp-CH2F; configuration not given here), which “effect of pre-treatment on FTY720-mediated cell death / growth suppression” value ([5]; LDH release) is on record?
**A.** had no effect

**Q.** For CCCCCCCCCCCCC/C=C/[C@@H](O)[C@H](CO)NC(=O)CCCCCCCCCCCCCCCCCCCCC [C22], which “binding of WT-I2PP2A/SET to ceramide, fold” value [22] is on record?
**A.** 2.6 fold

**Q.** Which results are given for CCCCCCCCCCCCC/C=C/[C@@H](O)[C@H](CO)NC(=O)CCCCCCCCCCCCCCCCCCCCCCCCC [C26]?
**A.** binding of WT-I2PP2A/SET to ceramide, fold [22]: 2.5 fold; increased binding of Y122C-I2PP2A/SET to ceramide, fold [23]: ~2.4 fold

**Q.** With CCCCCCCCCCCCC/C=C/[C@@H](O)[C@H](CO)NC(=O)CCCCCCCCCCCCCCCCCCC [C20] as the compound, how does the “binding of WT-I2PP2A/SET to ceramide, fold” value [22] read?
**A.** 1.9 fold

**Q.** With CCCCCCCCCCCCC/C=C/[C@@H](O)[C@@H](N)CO [sphingosine] as the compound, how does the “binding of endogenous sphingosine” value ([22]; LC/MS/MS after pull-down) read?
**A.** bind

**Q.** For CCCCCCCCCCCCC/C=C/[C@@H](O)[C@H](CO)NC(=O)CCCCCCCCCCCCCCCCCCCCCCC [C24], which “binding of WT-I2PP2A/SET to ceramide, fold” value [22] is on record?
**A.** 2.1 fold

**Q.** Which “effect on FTY720-mediated cell death” value [6] does the source give for C=C1[C@@H](O)[C@@H]2O[C@]3(CC[C@H](/C=C/[C@@H](C)[C@@H]4CC(C)=C[C@@]5(O[C@H](C[C@@](C)(O)C(=O)O)CC[C@H]5O)O4)O3)CC[C@H]2O[C@@H]1[C@@H](O)C[C@H](C)[C@H]1O[C@@]2(CCCCO2)CC[C@H]1C [okadaic acid] here?
**A.** prevented FTY720-mediated cell death
